Activity calls are given as the source filed them. No cut-off for these calls is given here.

Data set [1] has as its target T1, Sphingomyelin phosphodiesterase (Homo sapiens) (UniProt P17405).
T1 sequence (whole entry): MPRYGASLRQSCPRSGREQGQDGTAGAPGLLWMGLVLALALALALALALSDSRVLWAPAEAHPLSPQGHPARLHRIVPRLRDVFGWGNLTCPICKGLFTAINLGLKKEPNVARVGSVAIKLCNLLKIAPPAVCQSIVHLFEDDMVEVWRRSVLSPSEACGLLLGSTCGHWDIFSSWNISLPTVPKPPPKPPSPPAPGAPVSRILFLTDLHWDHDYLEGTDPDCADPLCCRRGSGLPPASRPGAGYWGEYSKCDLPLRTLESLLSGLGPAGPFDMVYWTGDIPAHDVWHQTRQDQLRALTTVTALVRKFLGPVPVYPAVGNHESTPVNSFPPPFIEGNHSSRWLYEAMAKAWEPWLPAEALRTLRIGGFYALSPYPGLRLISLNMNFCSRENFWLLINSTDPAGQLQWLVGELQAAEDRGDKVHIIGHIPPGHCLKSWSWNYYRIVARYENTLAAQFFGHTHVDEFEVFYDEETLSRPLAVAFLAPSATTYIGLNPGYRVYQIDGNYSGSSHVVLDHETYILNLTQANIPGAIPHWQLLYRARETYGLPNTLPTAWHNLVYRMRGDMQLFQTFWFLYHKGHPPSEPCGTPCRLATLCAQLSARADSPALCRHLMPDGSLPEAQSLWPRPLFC
Description: Inhibition of human full length ASM at 1 to 10 uM using HMU-PC as fluorogenic substrate incubated for 45 mins by fluorescence based assay.

The target in data set [2] is T2, Acid ceramidase (Homo sapiens) (UniProt Q13510).
T2 sequence (whole entry): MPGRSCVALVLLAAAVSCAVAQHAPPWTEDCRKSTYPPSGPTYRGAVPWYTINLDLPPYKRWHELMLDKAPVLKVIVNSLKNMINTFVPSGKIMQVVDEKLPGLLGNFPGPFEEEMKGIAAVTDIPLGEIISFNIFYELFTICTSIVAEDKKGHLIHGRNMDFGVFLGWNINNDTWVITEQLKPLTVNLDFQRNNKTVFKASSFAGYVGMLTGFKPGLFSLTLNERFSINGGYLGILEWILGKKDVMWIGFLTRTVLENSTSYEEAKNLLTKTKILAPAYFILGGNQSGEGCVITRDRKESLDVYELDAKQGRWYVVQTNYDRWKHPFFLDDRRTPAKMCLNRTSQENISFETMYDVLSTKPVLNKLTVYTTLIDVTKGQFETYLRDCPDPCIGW
The data set can be described thus: Inhibition of acid ceramidase in human SH-SY5Y cells assessed as change in intracellular accumulation of SM (d18:1/16:0) up to 10 uM measured after 3 hrs by LC/MS analysis. In kind it is cell-based. A digest of the protocol: (§1)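 SH-SY5Y neuroblastoma cells exposed 3 h to 1, 2.5, 5 and 10 μM; AC activity by LC/MS-based assay; ceramide species, sphingosine, SM and HexCer (d18:1/16:0) quantified by LC/MS; means ± S.E.M. of at least six determinations, experiment repeated twice.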

In data set [3] the target is T2, Acid ceramidase (Homo sapiens). Description: Inhibition of acid ceramidase in human SH-SY5Y cells assessed as increase in intracellular accumulation of Cer (d18:0/16:0) measured after 3 hrs by LC/MS analysis. It counts as cell-based. A digest of the protocol:
as §1

For data set [4] the target is unchanged. The data set can be described thus: Inhibition of acid ceramidase in human SH-SY5Y cells using N-lauroyl ceramide as substrate measured after 3 hrs by LC/MS analysis. It counts as cell-based. An outline of the steps:
as §1

Data set [5] is described as follows: Unbound drug level in brain of C57BL/6J/129SvEV mouse model of Gaucher's disease at 30 mg/kg, ip administered once daily for 14 days measured 1 hr post-last dose. In kind it is ADME, organism-based. The note with it: in vivo. An outline of the steps:
(§2)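 4L;C* mice dosed i.p. once daily for 14 days, killed 1 h after last dose (day 14); plasma and brain drug levels measured; unbound concentrations from plasma and brain unbound fractions (mean of two technical replicates); N = 4–8, mixed sexes.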

A short description of data set [6]: Unbound plasma concentration in twitcher mouse model of Krabbe's disease at 90 mg/kg, ip administered once daily for 20 days measured 1 hr post-last dose. In kind it is ADME, organism-based. The note with it: in vivo. An outline of the steps: (§3)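 Twitcher mice dosed i.p. once daily for 20 days, sacrificed 1 h after last dose (day 20); drug measured in plasma and brain; unbound levels from unbound fractions (mean of two technical replicates); N = 3 males + 3 females per group.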

Data set [7] deals with T2, Acid ceramidase (Homo sapiens). The data set can be described thus: Inhibition of acid ceramidase in human SH-SY5Y cells assessed as decrease in sphingosine level at 10 uM measured up to 6 hrs by LC/MS analysis. It counts as cell-based. A digest of the protocol:
(§4)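 Human neuroblastoma SH-SY5Y cells incubated with compound at 10 μM for 30 min, 1 h, 3 h and 6 h; AC activity by LC/MS-based activity assay; Cer (d18:0/16:0), Cer (d18:1/16:0), sphingosine, SM (d18:1/16:0) and HexCer (d18:1/16:0) quantified by LC/MS.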

For data set [8] the target is unchanged. The data set can be described thus: Inhibition of acid ceramidase in human SH-SY5Y cells assessed as increase in intracellular accumulation of Cer (d18:1/16:0) measured after 3 hrs by LC/MS analysis. In kind it is cell-based. An outline of the steps: as §1
Data set [9] is described as follows: Unbound plasma concentration in C57BL/6J/129SvEV mouse model of Gaucher's disease at 30 mg/kg, ip administered once daily for 14 days measured 1 hr post last dose. In kind it is ADME, organism-based. As to conditions: in vivo. An outline of the steps:
as §2

Data set [10] deals with T2, Acid ceramidase (Homo sapiens). The data set can be described thus: Inhibition of acid ceramidase in human SH-SY5Y cells assessed as change in intracellular accumulation of HexCer (d18:1/16:0) up to 10 uM measured after 3 hrs by LC/MS analysis. In kind it is cell-based. An outline of the steps: as §1
Data set [11] can be described thus: Unbound plasma concentration in C57BL/6J/129SvEV mouse model of Gaucher's disease at 90 mg/kg, ip administered once daily for 14 days measured 1 hr post last dose. In kind it is ADME, organism-based. As to conditions: in vivo. A digest of the protocol:
as §2

Data set [12] is described as follows: Unbound drug level in brain of twitcher mouse model of Krabbe's disease at 30 mg/kg,ip administered once daily for 20 days measured 1 hr post-last dose. The note with it: in vivo. In kind it is ADME, organism-based. An outline of the steps:
as §3

Data set [13] can be described thus: Unbound plasma concentration in twitcher mouse model of Krabbe's disease at 30 mg/kg, ip administered once daily for 20 days measured 1 hr post-last dose. The note with it: in vivo. It counts as ADME, organism-based. An outline of the steps: as §3
Data set [14] has as its target T2, Acid ceramidase (Homo sapiens). The data set can be described thus: Inhibition of acid ceramidase in human SH-SY5Y cells assessed as change in intracellular accumulation of SM (d18:1/16:0) at 10 uM measured up to 6 hrs by LC/MS analysis. It counts as cell-based. A digest of the protocol:
as §4

In data set [15] the target is T3, Monoglyceride lipase (Homo sapiens) (UniProt Q99685).
T3 sequence (whole entry): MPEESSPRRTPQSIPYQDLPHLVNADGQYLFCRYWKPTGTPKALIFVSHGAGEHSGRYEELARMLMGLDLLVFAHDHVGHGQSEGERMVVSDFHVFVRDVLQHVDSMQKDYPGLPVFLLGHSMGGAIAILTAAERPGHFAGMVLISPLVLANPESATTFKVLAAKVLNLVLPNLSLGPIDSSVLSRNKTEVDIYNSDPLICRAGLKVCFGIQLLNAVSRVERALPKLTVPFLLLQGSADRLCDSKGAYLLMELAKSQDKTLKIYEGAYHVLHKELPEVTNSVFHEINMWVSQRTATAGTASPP
The data set can be described thus: Inhibition of recombinant human MAGL at 1 to 10 uM using 4-nitrophenylacetate as substrate preincubated for 5 mins followed by substrate addition and measured after 10 mins by colorimetric method.

The target in data set [16] is T2, Acid ceramidase (Homo sapiens). Description: Inhibition of acid ceramidase in human SH-SY5Y cells at 10 uM using N-lauroyl ceramide as substrate by LC/MS analysis. In kind it is cell-based. The note with it: TDE = time-dependent effect. A digest of the protocol: as §4

For `CC(C)CNC(=O)n1c(=O)oc2cc(C3CCN(C)CC3)ccc21`, the inhibition entry in [1], in data set [2], in [10], in data set [14] and in data set [15] was “inactive” each time. The inhibition result in data set [3] was “Dose-dependent effect”; in data set [4], “Dose-dependent effect”; in [8] it was “Dose-dependent effect”; in [16] it was “Tde”. In addition, the “Drug uptake(free)” value was determined as 0.77 µM in data set [5] and 0.8 µM in data set [12]. Further, the “Cp(f)” value in data set [6] was determined as 520 nM; in data set [9], 420 nM; in [11] it was 2320 nM; in data set [13], 110 nM. Further, the inhibition result in data set [7] was “Active”.

These data come from ChEMBL document CHEMBL4342473, “Lead Optimization of Benzoxazolone Carboxamides as Orally Bioavailable and CNS Penetrant Acid Ceramidase Inhibitors” (J Med Chem, 2020).
